Values joined by “and” are separate entries in the source; they are usually repeats but may differ in a detail not shown here. Identical values can stand only once. One block for each molecule: values may come before it.
Columns and labels:
[1] = (§1) Maximal plasma concentration in nude mice after 25 mg/kg oral dose; type: ADME, organism-based; design: dose 25 mg/kg, route oral; conditions: mouse
Mus musculus [2] = assay: In vivo antitumor efficacy in nude mice by injecting a dose of 25 mg/kg, as HCl salt in saline solution, perorally and the duration of action was reported; type: ADME, organism-based; design: dose 25 mg/kg, route oral; conditions: po
[3] = target: T1, Protein farnesyltransferase (Homo sapiens, UniProt P49354+P49356); assay: Inhibition of Farnesyltransferase from Ras-CVLS or Ras-CVLL in Cos-7 monkey kidney cells; type: cell-based, Chlorocebus aethiops
[4] = Oral bioavailability in mouse (nude) (dose of 25 mg/kg); type: ADME, organism-based; conditions: in vivo
How it was run: (§2)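 Serum pharmacokinetics in nude mice or cynomolgus monkeys after oral (po) or iv dosing. Compounds were given as hydrochloride salts in 20% HPβCD unless otherwise noted. Other formulations were the hydrochloride salt in saline, the micronized free base in 20% HPβCD or corn oil (po) with saline for iv, or the hydrochloride salt in 0.4% methyl cellulose (po).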

[5] = In vivo antitumor efficacy in nude mice by injecting a dose of 25 mg/kg, as HCl salt in saline solution, perorally and the total drug exposure was determined (0-4 hr); type: ADME, organism-based; design: time < 4 hr, dose 25 mg/kg, route oral; conditions: mouse, po
[6] = In vivo antitumor efficacy in nude mice by injecting a dose of 25 mg/kg, as HCl salt in saline solution, iv and the serum half-life was determined; type: ADME, organism-based; design: dose 25 mg/kg, route intravenous; conditions: mouse
[7] = target: T1, Protein farnesyltransferase; assay: In vitro inhibition of farnesyltransferase farnesylation of the H-ras oncogene; type: protein-complex assay
[8] = In vivo antitumor efficacy in nude mice by injecting a dose of 25 mg/kg, as HCl salt in saline solution, iv and the total drug exposure was determined. (0-4 hr); type: ADME, organism-based; design: time < 4 hr, dose 25 mg/kg, route intravenous; conditions: mouse
[9] = In vivo antitumor efficacy in nude mice by injecting a dose of 25 mg/kg, as HCl salt in saline solution, iv and the total drug exposure was determined.; type: ADME, organism-based; design: dose 25 mg/kg, route intravenous; conditions: mouse
Mus musculus [10] = assay: In vivo antitumor efficacy in nude mice by injecting a dose of 25 mg/kg, as HCl salt in saline solution, perorally and the total drug exposure was determined; type: ADME, organism-based; design: dose 25 mg/kg, route oral; conditions: po
Mus musculus [11] = assay: In vivo antitumor efficacy in nude mice by injecting a dose of 25 mg/kg, as HCl salt in solution, perorally and the total drug exposure was determined (0-24hr); type: ADME, organism-based; design: time < 24 hr, dose 25 mg/kg, route oral; conditions: po
[12] = Oral bioavailability in mouse (nude) (dose 25 mg/kg i.v.); type: ADME, organism-based; conditions: in vivo
[13] = In vivo antitumor efficacy in cynomolgus monkeys by injecting a dose of 25 mg/kg, as HCl salt in saline solution, perorally and the total drug exposure was determined (0-8 hr); type: ADME, organism-based, Macaca fascicularis; design: time < 8 hr, dose 25 mg/kg, route oral; conditions: cynomolgus monkey, po
How it was run: (§3)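 Cynomolgus monkeys; hydrochloride salt in saline iv, or compound given po (as hydrochloride, as micronized free base in corn oil, or as hydrochloride in 0.4% methyl cellulose, depending on compound).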

[14] = as §1; type: ADME, organism-based; design: dose 25 mg/kg, route oral; conditions: mouse; remark: listed apart in the source
[15] = (§4) In vivo antitumor efficacy in cynomolgus monkeys by injecting a dose of 25 mg/kg, as HCl salt in saline solution, perorally and the maximum drug concentration was determined; type: ADME, organism-based, Macaca fascicularis; design: dose 25 mg/kg, route oral; conditions: cynomolgus monkey, po; how it was run: as §2
[16] = In vivo antitumor efficacy in nude mice by injecting a dose of 25 mg/kg, as HCl salt in solution, iv and the serum half-life was determined; type: ADME, organism-based; design: dose 25 mg/kg, route intravenous; conditions: mouse
[17] = target: geranylgeranyltransferase type-I (Rattus norvegicus, UniProt P53610+Q04631); assay: Inhibition of rat Geranylgeranyl transferase (GGPT); type: protein-complex assay
Cynomolgus monkey [18] = assay: In vivo antitumor efficacy in cynomolgus monkeys by injecting a dose of 10 mg/kg, as HCl salt in saline solution, perorally and the duration of action was reported; type: ADME, organism-based, Macaca fascicularis; design: dose 10 mg/kg, route oral; conditions: po; how it was run: as §3
[19] = In vivo antitumor efficacy in nude mice by injecting a dose of 25 mg/kg, as HCl salt in solution, iv and the total drug exposure was determined. (0-24hr); type: ADME, organism-based; design: time < 24 hr, dose 25 mg/kg, route intravenous; conditions: mouse
[20] = Bioavailability in cynomolgus monkey (dose 25 mg/kg i.v.); type: ADME, organism-based, Macaca fascicularis; conditions: in vivo, iv; how it was run: as §2
[21] = In vivo antitumor efficacy in nude mice by injecting a dose of 25 mg/kg, as HCl salt in saline solution, perorally and the total drug exposure was determined (0-24hr); type: ADME, organism-based; design: time < 24 hr, dose 25 mg/kg, route oral; conditions: mouse, po
[22] = In vivo antitumor efficacy in cynomolgus monkeys by injecting a dose of 25 mg/kg, as HCl salt in saline solution, iv and the total drug exposure was determined. (0-8 hr); type: ADME, organism-based, Macaca fascicularis; design: time < 8 hr, dose 25 mg/kg, route intravenous; conditions: cynomolgus monkey; how it was run: as §2
Cynomolgus monkey [23] = assay: (§5) In vivo antitumor efficacy in cynomolgus monkeys by injecting a dose of 25 mg/kg, as HCl salt in saline solution, iv and the serum half-life was determined; type: ADME, organism-based, Macaca fascicularis; design: dose 25 mg/kg, route intravenous; conditions: in vivo; how it was run: as §2
[24] = as §5; type: ADME, organism-based, Macaca fascicularis; design: dose 25 mg/kg, route intravenous; conditions: cynomolgus monkey, serum; how it was run: as §2
Cynomolgus monkey [25] = assay: as §4; type: ADME, organism-based, Macaca fascicularis; design: dose 25 mg/kg, route oral; conditions: po; how it was run: as §2
Cynomolgus monkey [26] = assay: (§6) In vivo antitumor efficacy in cynomolgus monkeys by injecting a dose of 25 mg/kg, as the micronised free base in corn oil, perorally and the total drug exposure was determined (0-8 hr); type: ADME, organism-based, Macaca fascicularis; design: time < 8 hr, dose 25 mg/kg, route oral; conditions: po, 8 h; how it was run: as §2
[27] = as §6; type: ADME, organism-based, Macaca fascicularis; design: time < 8 hr, dose 25 mg/kg, route oral; conditions: cynomolgus monkey, po; how it was run: as §2
[28] = In vivo antitumor efficacy in nude mice by injecting a dose of 25 mg/kg, as HCl salt in saline solution, iv and the total drug exposure was determined. (0-24hr); type: ADME, organism-based; design: time < 24 hr, dose 25 mg/kg, route intravenous; conditions: mouse

Compound: CN1CCC(CC(=O)N2CCN(C3c4ccc(Cl)cc4CCc4cccnc43)CC2)CC1 (configuration not stated)
- Cmax [1]: 1400 nM
- Time above IC50 (Mus musculus [2]): 4 h
- IC50 [3]: 930 nM
- bioavailability [4]: 32%
- AUC at 4 h [5]: 1300 ng·h/mL
- half-life [6]: > 1 h
- IC50 [7]: 1400 nM
- AUC at 4 h [8]: 4100 ng·h/mL

- AUC [9]: 32900 ng·h/mL
- Cmax [1]: 30000 nM
- AUC (Mus musculus [10]): 39 uh ml-1
- AUC (Mus musculus [11]): 18.4 uh ml-1
- bioavailability [12]: 100%
- AUC at 8 h [13]: 37200 ng·h/mL
- bioavailability [4]: 45%
- Cmax [14]: 4000 nM
- Cmax [15]: 1500 nM
- half-life [16]: 8.3 h
- IC50 [17]: > 38000 nM
- Time above IC50 (Cynomolgus monkey [18]): 72 h
- AUC at 24 h [19]: 40600 ng·h/mL
- half-life [6]: 8.5 h
Compound: CN1CCC(CC(=O)N2CCN(C3c4ccc(Cl)cc4CCc4cc(Br)cnc43)CC2)CC1 (configuration not stated)

Compound: O=C(Cc1cccnc1)N1CCN(C2c3ccc(Cl)cc3CCc3cccnc32)CC1 (configuration not stated)
- Cmax [1]: 3900 nM
- F [20]: 1.4%
- bioavailability [20]: 2.2%
- AUC at 24 h [21]: 400 ng·h/mL
- Time above IC50 (Mus musculus [2]): 0.3 h
- bioavailability [12]: 36%
- AUC at 8 h [22]: 48600 ng·h/mL
- T1/2 (Cynomolgus monkey [23]): 1.5 h
- half-life [24]: 1.5 h
- Cmax (Cynomolgus monkey [25]): 290 nM and 110 nM
- AUC (Cynomolgus monkey [26]): 1.07 uh ml-1
- AUC at 8 h [27]: 450 ng·h/mL
- IC50 [17]: > 46000 nM
- AUC at 24 h [28]: 1100 ng·h/mL
- half-life [6]: 0.2 h
